SIAE inh: human SIAE inhibition, primary screen. Q9HAT2. SIAE FP-Rh probe binding, fluorescence polarization. inhibition, % at 9.66 µM. 370,000 compounds, 0.69% hits;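 active means inhibition above a cutoff: mean of compounds within the control limits plus 3 SD of those, cut at about 17% in these data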;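 further: 0% = plate median of compound wells and 100% = probe without SIAE protein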
mABHD4 FP: ABHD4 (mouse) inhibition, primary FP screen; Q8VD66; purified mABHD4, FP-Rh probe fluorescence polarization; inhibition, % at 8.92 µM; 370,000 compounds, 0.54% hits; AID 720543;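 active means inhibition exceeding the mean over every tested compound plus 3 SD, cut at about 30% in these data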;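 further: 0% = plate median of compound wells and 100% = S159A mutant with DMSO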
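Assay system: Wild-type mouse ABHD4 protein | Medium: HEPES pH 7.0 buffer, 150 mM NaCl, 0.01% Pluronic F-127 | Incubation: Enzyme–compound pre-incubation 45 min, then probe 60 min, both 25 °C | Technique: Fluorescence polarization with parallel and perpendicular emission, 525/598 nm | Evaluation: % inhibition of FP-Rh probe binding versus controls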
Tn7 DDE FP: DD(E)-Tn7 binding inhibition, primary FP screen | 370,000 compounds, 0.13% hits | FP displacement of FITC-Tn7 peptide from fibrin DD(E); 0% = median of compound wells per plate | inhibition, % at 8.3 µM;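 active means inhibition above the mean of compounds falling within the control limits plus 3 SD of them, cut at about 14% in these data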;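 further: 0% = plate median of compound wells and 100% = 10 µM Aha-Tn7 peptide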
Target sequence (P02675 whole entry, looked up): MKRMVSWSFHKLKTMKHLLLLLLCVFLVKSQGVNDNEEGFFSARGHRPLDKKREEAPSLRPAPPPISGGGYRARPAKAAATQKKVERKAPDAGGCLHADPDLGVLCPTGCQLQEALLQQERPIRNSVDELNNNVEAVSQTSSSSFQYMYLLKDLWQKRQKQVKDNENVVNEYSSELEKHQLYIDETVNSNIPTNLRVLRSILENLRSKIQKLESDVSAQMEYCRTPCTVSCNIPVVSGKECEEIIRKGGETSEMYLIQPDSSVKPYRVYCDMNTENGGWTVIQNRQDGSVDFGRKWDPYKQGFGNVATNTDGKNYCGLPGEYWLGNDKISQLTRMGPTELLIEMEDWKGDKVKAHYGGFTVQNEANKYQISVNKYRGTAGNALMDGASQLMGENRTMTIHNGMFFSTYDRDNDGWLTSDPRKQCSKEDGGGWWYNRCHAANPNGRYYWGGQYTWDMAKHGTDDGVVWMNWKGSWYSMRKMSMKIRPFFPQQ
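Test system – human fibrin DD(E) · Times – 10 min preincubation, 3 h with tracer, room temperature · Detection – fluorescence polarization of the labelled Tn7 tracer · Measure – percent inhibition normalized to high-control wells · Benchmarks – high control wells with 10 µM unlabelled Aha-Tn7 peptide (full inhibition) · Repeats – singlicate testing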
TCR-CD3 inh: inhibitors of human TCR-CD3 interaction; TAMRA-labeled TCR probe fluorescence, biochemical; inhibition, % at 9.4 µM; 360,000 compounds, 0.37% hits; AID 651800; in the data active means inhibition above about 19%;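 further: recombinant mutant TCR 2C K166C tagged with TAMRA read by polarization; 0% = receptor in buffer alone and 100% = receptor with positive control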
HTRA1 inh: blocks human HTRA1 serine peptidase | Q92743 | recombinant HTRA1, FP-rhodamine activity-based probe, fluorescence polarization | inhibition, % at 5.96 µM | 340,000 compounds, 0.5% hits; in the data active means inhibition above about 36%;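 further: 0% = enzyme with DMSO and 100% = wells lacking enzyme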
DDE Tn6 FP inh: disrupts Tn6 cyclic peptide binding to fibrin D-Dimer-E complex | Fibrin DD(E) TRITC-Tn6 fluorescence polarization displacement | AID 720509 | inhibition, % at 8.3 µM | 370,000 compounds, 0.21% hits;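 active means inhibition above a per-campaign cutoff: mean of compounds within control limits plus 3 SD, cut at about 15% in these data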;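 further: 0% = median of all compound wells on the plate and 100% = blocking peptide control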
Starred values were filed as active, the others as inactive; . = no result shown. This is a sample that favours compounds with a hit; in the whole collection about 1.8% have one here.

SMILES	SIAE inh	mABHD4 FP	Tn7 DDE FP	TCR-CD3 inh	HTRA1 inh	DDE Tn6 FP inh
CC(=O)Nc1ccc(S(=O)(=O)N(C)CC(=O)OCC(=O)N2CCCCC2)cc1	-4.3	1.4	-9.0	6.0	3.3	-5.5
CCN(C(=O)COc1cc(=O)n(CC)c2ccccc12)c1cc(Cl)ccc1OC	21.7*	0.8	2.5	0.1	-2.3	-3.5
CN(C)CCCn1c2c3ccccc3ccc2c2oc(=O)c3ccccc3c21	-14.8	14.8	17.1*	0.1	-1.9	8.4
CC(Sc1ccccc1)C(=O)NNC(=O)c1ccncc1 (stereo not drawn)	1.1	4.0	0.7	-5.0	-4.8	2.1
Cc1cc(C)n(-c2nc3ccccc3c(=O)n2OCC(=O)N(C)C)n1	1.9	-0.2	4.1	0.1	-1.8	-5.9
O=C(Nc1ccc2nc(-c3ccco3)c(-c3ccco3)nc2c1)NC1CC1	.	.	.	.	50.8*	.
O=C(NNC(=S)Nc1ccc(Cl)cc1Cl)c1ccncc1	7.1	10.9	-1.5	3.1	6.3	-7.2
OC(c1ccccc1)c1nc(-c2cncnc2)cs1 (stereo not drawn)	-0.4	-0.5	-0.2	5.0	.	-7.9
Nc1nc(N)c2cc(Sc3ccc4ccccc4c3)ccc2n1	28.8*	19.8	5.4	-7.3	.	1.0
O=C(NCC1CCN(C(=O)C(=O)c2cccs2)CC1)c1ccncc1	4.8	-0.5	-0.6	4.7	.	0.6
Cc1cc(C(=O)COC(=O)C2=COCCO2)c(C)n1-c1ccc2c(c1)OCO2	17.4*	-5.8	7.6	1.6	2.3	0.0
C/C(=N\NC(=O)c1cccc(N/N=C(\C)c2cc(O)ccc2O)c1)c1cc(O)ccc1O	10.9	23.8	3.9	29.6*	28.1	-1.6
COc1cc(N)c2ncccc2c1Cl	15.0	34.5*	10.4	9.8	6.3	3.2
C/C(=N\Nc1nc2ccccc2c(=O)n1O)c1ccco1	3.4	11.3	0.5	20.1*	16.7	2.7
CCOC(=O)N1CCN(c2cc(NCCC(=O)O)c3c4c(onc24)-c2ccccc2C3=O)CC1	.	.	.	.	40.2*	.
O=C(O)c1cc(N/N=C/c2ccc(N3CCOCC3)s2)ccc1Cl	20.6*	43.5*	2.9	6.9	25.8	5.4
NS(=O)(=O)c1ccc(-c2ccc(C=NC3CCS(=O)(=O)C3)o2)cc1 (stereo not drawn)	4.1	11.0	-6.9	0.1	-5.9	5.3
Cc1nnc(N/N=C/c2ccc(O)c([N+](=O)[O-])c2)[nH]c1=O	8.6	3.6	9.7	-1.0	4.0	-3.3
Oc1ccc2c(c1)C1CCCC1(N1CCOCC1)O2 (stereo not drawn)	8.9	34.2*	-1.4	10.8	-4.7	-8.6
Cc1[nH]c2ccccc2c1CC(=O)Nc1ccc(N(C)c2cccnc2)c(-c2cccc(Cl)c2)c1	4.2	30.1*	4.5	-4.0	.	-2.5
CSc1nnc(C)c(/C=C/Nc2ccc(C)cc2)n1	10.2	2.4	-3.2	1.5	-1.1	7.3
O=C1NN(c2ccc(F)c(Cl)c2)C(=O)/C1=C\c1cccc(OC(=O)c2cccs2)c1	-0.7	31.8*	-6.1	5.0	34.8	-0.9
C[C@@]12C(=O)N(CCc3c[nH]c4ccccc34)CC(=O)N1[C@H]1c3ccccc3OC[C@@H]1[C@@H]2c1ccccc1	0.3	-7.6	-7.1	-1.8	-14.8	0.1
CC(C)C(=O)OCCCN1C(=O)CCC12CCC(c1ccccc1)CC2 (stereo not drawn)	0.6	3.1	7.7	.	.	1.0
CS(=O)(=O)N(CC(=O)N1CCN(Cc2ccccc2)CC1)c1ccccc1F	-0.6	5.0	-1.2	8.0	-1.8	-1.6
SMILES	SIAE inh	mABHD4 FP	Tn7 DDE FP	TCR-CD3 inh	HTRA1 inh	DDE Tn6 FP inh
CCc1c(C)nc2ncnn2c1NCc1cccs1	1.6	-3.8	-4.0	4.4	-9.9	-1.8
Nc1ccc(Oc2ccc(N)c([N+](=O)[O-])c2)cc1[N+](=O)[O-]	2.7	3.4	-0.1	-1.8	5.0	-7.5
O=C(O)c1cccc(NC(=O)c2ccc3c(c2)C(=O)N(c2ccccc2)C3=O)c1	-1.6	3.8	1.9	-1.4	-3.4	-3.2
COC(=O)C1=CN(c2cccc(C)c2)C=C(C(=O)OC)C1c1cc(OC)c(O)c([N+](=O)[O-])c1	4.7	8.2	8.9	9.2	52.4*	1.5
CN1CCN(S(=O)(=O)c2cccc(C(=O)Nc3sc4c(c3-c3nc5ccccc5[nH]3)CCCC4)c2)CC1	25.2*	2.6	2.1	-5.0	-7.6	1.0
O=C(NCCCn1ccnc1)/C(=C\c1ccc(Br)cc1)NC(=O)c1ccccc1F	1.6	5.6	-2.0	6.0	-0.2	-0.8
CCCCCCCCCCCCCCCC[N+](C)(C)CCN(Cc1ccc(OC)cc1)c1ncccn1	.	.	.	.	52.4*	.
CC1(C(=O)NS(=O)(=O)Cc2cccc(Cl)c2)CCN1C(=O)c1ccc(C2CCCCC2)cc1 (stereo not drawn)	-0.5	0.2	2.6	7.2	.	-2.3
CC1(C)c2ssc(=S)c2-c2ccccc2N1C(=O)c1ccco1	22.0*	-7.0	-7.5	-1.1	4.8	-6.1
CN1CC(=O)N2[C@@H](C[C@]3(c4c[nH]c5ccccc45)c4ccccc4N(S(=O)(=O)c4ccccc4)[C@H]23)C1=O	0.8	2.3	-3.0	.	.	-3.7
Nc1ccc(N)c(C(=O)O)c1	.	.	.	.	54.4*	.
CCN1CCc2c(sc(NC(=O)Nc3ccc(Cl)c(Cl)c3)c2C(N)=O)C1	31.0*	7.4	-3.8	6.4	28.4	-10.1
OCCN(CCO)c1nc(N2CCCCC2)c2nc(N(CCO)CCO)nc(N3CCCCC3)c2n1	1.1	-4.0	25.6*	-1.3	4.7	0.9
Oc1ccc2ccccc2c1CNc1ccc2ccccc2c1	8.2	39.7*	-0.8	8.4	23.6	0.2
O=C(Nc1ccccc1)Nc1ccc(Cl)c([N+](=O)[O-])c1	53.8*	-18.6	-7.0	1.4	-20.6	-4.1
CN(C)S(=O)(=O)c1cccc(-c2nnc(SCCNCCO)n2-c2ccc(F)cc2)c1	11.5	30.6*	8.4	-1.7	-10.5	-1.8
O=C(N/N=C/c1c(O)n(-c2ccc(Cl)cn2)c(=O)c2ccccc12)c1ccncc1	13.6	4.5	-2.1	6.3	2.9	-7.0
C=CCC12C[C@@]3(O[C@H](c4ccc(C(F)(F)F)cc4)N=C3C[C@H](c3ccc(OC)cc3)[C@H]1C)N(Cc1ccc3c(c1)OCO3)C2=O	-1.2	-6.4	-1.5	2.0	.	-7.7
CCNc1ccc(Br)cc(C(=O)/C=C/c2c(Cl)cccc2Cl)c1=O	.	.	.	.	57.7*	.
COc1ccc(/C=N/NC(=O)c2nn(-c3ccc(C)c(C)c3)c(=O)c3ccccc23)cc1	-15.6	-1.0	-4.4	4.2	1.6	-4.8
C(=Nc1ccc(Nc2ccccc2)cc1)c1ccc2ccccc2c1	.	.	.	.	72.6*	.
O=[N+]([O-])c1cccc(-c2ccc(/C=N/NC(=S)Nc3ccccc3)o2)c1	7.5	10.8	9.2	4.9	-3.4	6.4
CCCCn1nnnc1C1(C)CCC(=O)N1Cc1cccc(F)c1 (stereo not drawn)	-0.3	-0.3	4.4	-4.2	.	-3.7

From PubChem
